Data set [1] can be described thus: Cytotoxicity against human HeLa cells after 2 hrs by high content imaging analysis. Type of data set: cell-based.
Data set [2] can be described thus: Selectivity index, ratio of CC50 for human HeLa cells to EC50 for Ebolavirus H. sapiens-wt/1995/Kikwit-9510621 infected in human HeLa cells. Type of data set: toxicity, cell-based. The following applies: read-out: Ratio CC50/EC50.
In data set [3] the test system is Ebolavirus. In words: Antiviral activity against Ebolavirus H. sapiens-wt/1995/Kikwit-9510621 infected in human HeLa cells assessed as inhibition of viral infection pretreated for 2 hrs followed by viral infection and measured after 48 hrs by EboV GP immunostaining based high content imaging analysis. The format is functional, organism-based.
A short description of data set [4]: Apparent permeability from apical to basolateral side in MDCK cells. Particulars: dog; call rule not given here. The format is ADME, cell-based, Canis lupus familiaris. A digest of the protocol:
(§1)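 Apparent permeability measured in MDCK cell monolayers, apical→basolateral and basolateral→apical directions, three biological replicates.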

Data set [5] is described as follows: Apparent permeability from basolateral to apical side in MDCK cells. The format is ADME, cell-based, Canis lupus familiaris. The following applies: dog. A digest of the protocol: as §1
The mark [6] stands for this setting: Orthoebolavirus, H. sapiens-wt/1995/Kikwit-9510621, HeLa.
Setting [7] is: Orthoebolavirus, H. sapiens-wt/1995/Kikwit-9510621, HeLa, read-out: EC50.

The source of these data is ChEMBL document CHEMBL4330057, “Second generation of diazachrysenes: Protection of Ebola virus infected mice and mechanism of action” (Eur J Med Chem, 2019).

Structures are written as SMILES. Bounds are passed on as bounds.

What is called CC50 is the concentration giving 50% cytotoxicity. A high value points to better tolerance by the cells. A word on the EC90: it is the concentration at which the effect reaches the 90% level. For orientation: EC50 means the concentration at which the effect is half-maximal. Turning to `NCCCCNc1ccnc2c1ccc1c2ccc2c(NCCCCN)ccnc21`, the CC50 at 2 h in data set [1] is more than 10 µM. Moreover, the selectivity ratio in data set [2] is more than 1. Also, in data set [3] (setting [6]), the EC90 is 23.5 µM. Besides, the EC50 in data set [3] (setting [7]) was determined as 10 µM.
`CN(C)CCOCCNc1ccnc2c1ccc1c2ccc2c(NCCOCCN(C)C)ccnc21` displayed a CC50 at 2 h in data set [1] of 7 µM. In addition, in data set [2], the selectivity ratio came to 2. Moreover, in data set [3] (setting [6]), the EC90 turned out to be 6.74 µM. The EC50 in data set [3] (setting [7]) turned out to be 3.53 µM.
The corresponding values for `Clc1ccc2c(NCCCCNc3ccnc4cccnc34)ccnc2c1` are more than 25 µM, more than 8.7, 13 µM and 2.87 µM.
The corresponding values for `CCN(CC)CCNc1ccnc2c(NCCN(CC)CC)ccnc12` are more than 25 µM, more than 1.8, 62.6 µM and 14.1 µM.
Molecule `OC(CNc1ccnc2c1ccc1c2ccc2c(NCCN3CCOCC3)ccnc21)CN1CCOCC1` (centres undefined) displayed a CC50 at 2 h in data set [1] of more than 10 µM. Moreover, the selectivity ratio in data set [2] was more than 16.7. Also, in data set [3] (setting [6]), the concentration for an effect of 90% (EC90) was determined as 3.5 µM. Besides, in data set [3] (setting [7]), the EC50 worked out at 0.6 µM.
On the same counts, the results for `c1cc(NCCCCN2CCOCC2)c2nccc(NCCCCN3CCOCC3)c2n1` are more than 25 µM, more than 11.2, 9.9 µM and 2.24 µM.
As usually defined, the Papp A→B is the apparent permeability from the apical to the basolateral side of a cell layer. For orientation: Papp B→A means the apparent permeability from the basolateral to the apical side of a cell layer. For `CC(C)NCC(O)COc1cccc2ccccc12` (centres undefined) [PROPRANOLOL], in data set [4], the Papp A→B was 37.7 to 39 ×10⁻⁶ cm/s. Besides, the Papp B→A in data set [5] is 41.6 to 42.9 ×10⁻⁶ cm/s.
For the molecule `OC(CNc1ccnc2c(NCC(O)CN3CCOCC3)ccnc12)CN1CCOCC1` (centres undefined), the EC50 result in data set [3] is “Not Active”.
Consider `CCN(CC)CCCNc1ccnc2cccnc12`, for which the EC50 in data set [3] (setting [7]) worked out at 10 µM.
`CCN(CC)CCCNc1ccnc2c1ccc1c2ccc2c(NCCN3CCOCC3)ccnc21` gave a CC50 at 2 h in data set [1] of more than 10 µM. Besides, in data set [2], the selectivity ratio was more than 12.6. In addition, the EC90 in data set [3] (setting [6]) is 4.85 µM. Moreover, in data set [3] (setting [7]), the half-maximal effective concentration (EC50) came out at 0.79 µM.
As to `OC(CNc1ccnc2cccnc12)CN1CCOCC1` (centres undefined), the EC50 entry in data set [3] is “Not Active”.
Take `COc1cc2nc(N3CCN(C(=O)c4ccco4)CC3)nc(N)c2cc1OC` [PRAZOSIN]: the Papp A→B in data set [4] is 27.6 to 30 ×10⁻⁶ cm/s. Also, the Papp B→A in data set [5] is 48.6 to 58.9 ×10⁻⁶ cm/s.
`c1cc(NCCN2CCOCC2)c2nccc(NCCN3CCOCC3)c2n1`: the CC50 at 2 h in data set [1] was more than 25 µM. Further, the EC50 result in data set [3] is on record as “Not Active”.
`CCN(CC)CCCC(C)Nc1ccnc2cccnc12` (centres undefined): the EC50 in data set [3] (setting [7]) was 10 µM.
Turning to `c1cnc2c(NCCCN3CCOCC3)ccnc2c1`, the EC50 entry in data set [3] is recorded as “Not Active”.
`NCCCNc1ccnc2c1ccc1c2ccc2c(NCCCN)ccnc21` registered a CC50 at 2 h in data set [1] of more than 10 µM. The selectivity ratio in data set [2] is more than 1. Further, the EC90 in data set [3] (setting [6]) was determined as 20.5 µM. The EC50 in data set [3] (setting [7]) amounted to 10 µM.
In the case of `c1cc(NCCCN2CCOCC2)c2nccc(NCCCN3CCOCC3)c2n1`, the EC50 in data set [3] (setting [7]) came to 10 µM.
